Laboratory results reported in ChEMBL document CHEMBL1955778, “Design and synthesis of novel 7-aminoquinazoline derivatives: antitumor and anticonvulsant activities” (Bioorg Med Chem Lett, 2012).

Tests used:
SK-OV-3 = experiment: Growth inhibition of human SKOV3 cells at 10 uM relative to control; assay type: functional; conditions: read-out: GI
Summary of the method: (§1)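 Each cell line in a 60-line human tumour panel exposed to one 10 μM concentration. Growth inhibition percentage computed as 100 minus the percentage activity relative to control.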

UACC-62 = experiment: Growth inhibition of human UACC62 cells at 10 uM relative to control; assay type: functional; conditions: read-out: GI
Summary of the method: (§2)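 Single-dose screen across the 60-cell-line human tumor panel at 10 μM. Growth inhibition is reported as a percentage, taken as 100 minus the % growth relative to untreated control.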

UACC-257 = experiment: Growth inhibition of human UACC257 cells at 10 uM relative to control; assay type: functional; conditions: read-out: GI; summary of the method: as §2
MDA-MB-435 = experiment: Growth inhibition of human MDA-MB-435 cells at 10 uM relative to control; assay type: functional; conditions: read-out: GI; summary of the method: as §1
SK-MEL-28 = experiment: Growth inhibition of human SK-MEL-28 cells at 10 uM relative to control; assay type: functional; conditions: read-out: GI; summary of the method: as §1
U-251 = experiment: Growth inhibition of human U251 cells at 10 uM relative to control; assay type: functional; conditions: read-out: GI; summary of the method: as §2
LOX IMVI = experiment: Growth inhibition of human LOXIMVI cells at 10 uM relative to control; assay type: functional; conditions: read-out: GI; summary of the method: as §1
SNB-75 = experiment: Growth inhibition of human SNB75 cells at 10 uM relative to control; assay type: functional; conditions: read-out: GI; summary of the method: as §2
SF-295 = experiment: Growth inhibition of human SF295 cells at 10 uM relative to control; assay type: functional; conditions: read-out: GI; summary of the method: as §1
HT-29 = experiment: Growth inhibition of human HT-29 cells at 10 uM relative to control; assay type: functional; conditions: read-out: GI; summary of the method: as §1
KM12 = experiment: Growth inhibition of human KM12 cells at 10 uM relative to control; assay type: functional; conditions: read-out: GI; summary of the method: as §1
HCT-15 = experiment: Growth inhibition of human HCT15 cells at 10 uM relative to control; assay type: functional; conditions: read-out: GI; summary of the method: as §1
NCI-H522 = experiment: Growth inhibition of human NCI-H522 cells at 10 uM relative to control; assay type: functional; conditions: read-out: GI; summary of the method: as §1
A549 = experiment: Growth inhibition of human A549 cells at 10 uM relative to control; assay type: functional; conditions: read-out: GI; summary of the method: as §1
RPMI-8226 = experiment: Growth inhibition of human RPMI8226 cells at 10 uM relative to control; assay type: functional; conditions: read-out: GI; summary of the method: as §1
SR = experiment: Growth inhibition of human SR cells at 10 uM relative to control; assay type: functional; conditions: read-out: GI; summary of the method: as §2
MOLT-4 = experiment: Growth inhibition of human MOLT4 cells at 10 uM relative to control; assay type: functional; conditions: read-out: GI; summary of the method: as §1
K562 = experiment: Growth inhibition of human K562 cells at 10 uM relative to control; assay type: functional; conditions: read-out: GI; summary of the method: as §1
CCRF-CEM = experiment: Growth inhibition of human CCRF-CEM cells at 10 uM relative to control; assay type: functional; conditions: read-out: GI; summary of the method: as §1
HL-60(TB) = experiment: Growth inhibition of human HL-60(TB) cells at 10 uM relative to control; assay type: functional; conditions: read-out: GI
Summary of the method: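 Single-dose screen at 10 μM across the 60-cell-line tumour panel. Percent growth inhibition = 100 minus percent growth activity relative to untreated control.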

Mus musculus [1] = species: Mus musculus; experiment: Protective index, ratio of TD50 for mouse to ED50 for pentylenetetrazol-induced seizure in mouse; assay type: functional
Summary of the method: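 Mice. Index is TD50/ED50. TD50 is the dose causing minimal neurological toxicity in 50% of mice in the Chimney test. ED50 is the dose protecting 50% of mice against pentylenetetrazole-induced seizures. Both are estimated from testing at several doses.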

[2] = Toxicity in ip dose mouse assessed as mortality; assay type: organism-based; conditions: in vivo
Summary of the method: (§3)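 In mice, LD50 is the dose causing 50% mortality. ED50 is the dose protecting 50% of mice against pentylenetetrazole-induced seizures. Therapeutic index = LD50/ED50.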

[3] = Therapeutic index, ratio of LD50 for mouse to ED50 for pentylenetetrazol-induced seizure in mouse; assay type: organism-based; conditions: in vivo, read-out: Ratio LD50/ED50; summary of the method: as §3
[4] = Neurotoxicity in ip dosed mouse assessed as impaired motor coordination administered 30 mins prior to test by chimney test; assay type: toxicity, organism-based; conditions: in vivo
Summary of the method: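 Mice, Chimney test. TD50 is the dose that produces minimal neurological toxicity (impaired motor coordination) in 50% of animals, estimated from testing at several doses.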

Mus musculus [5] = experiment: Anticonvulsant activity in ip dosed mouse assessed as protection against pentylenetetrazol-induced seizure administered 30 min prior to pentylenetetrazol-challenge measured after 60 mins; assay type: functional
Summary of the method: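 Mice received several doses for quantification. ED50 taken as the dose protecting 50% of mice against pentylenetetrazol-induced seizures.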

Mus musculus [6] = experiment: Anticonvulsant activity in mouse assessed as protection against maximal electroshock-induced seizure at 1 mmol/kg, ip administered 30 min prior to maximal electroshock-challenge measured after 60 mins relative to control; assay type: functional
Mus musculus [7] = experiment: Anticonvulsant activity in mouse assessed as protection against picrotoxin-induced seizure at 1 mmol/kg, ip administered 30 min prior to picrotoxin-challenge measured after 60 mins relative to control; assay type: functional
Mus musculus [8] = experiment: Anticonvulsant activity in mouse assessed as protection against strychnine-induced seizure at 1 mmol/kg, ip administered 30 min prior to strychnine-challenge measured after 60 mins relative to control; assay type: functional
Mus musculus [9] = experiment: Anticonvulsant activity in mouse assessed as protection against pentylenetetrazol-induced seizure at 1 mmol/kg, ip administered 30 min prior to pentylenetetrazol-challenge measured after 60 mins relative to control; assay type: functional
MDA-MB-468 = experiment: Growth inhibition of human MDA-MB-468 cells at 10 uM relative to control; assay type: functional; conditions: read-out: GI; summary of the method: as §1
MDA-MB-231 = experiment: Growth inhibition of human MDA-MB-231 cells at 10 uM relative to control; assay type: functional; conditions: read-out: GI; summary of the method: as §1
MCF7 = experiment: Growth inhibition of human MCF7 cells at 10 uM relative to control; assay type: functional; conditions: read-out: GI; summary of the method: as §1
PC-3 = experiment: Growth inhibition of human PC3 cells at 10 uM relative to control; assay type: functional; conditions: read-out: GI; summary of the method: as §1
UO-31 = experiment: Growth inhibition of human UO31 cells at 10 uM relative to control; assay type: functional; conditions: read-out: GI; summary of the method: as §2
ACHN = experiment: Growth inhibition of human ACHN cells at 10 uM relative to control; assay type: functional; conditions: read-out: GI; summary of the method: as §1

## Cc1ccccc1-n1c(C)nc2cc(N3C(=O)CSC3c3ccc(F)cc3)ccc2c1=O (stereo unspecified)
SK-OV-3
  inhibition of growth at 10 µM: 3%
UACC-62
  inhibition of growth at 10 µM: 14%
UACC-257
  inhibition of growth at 10 µM: 9%
MDA-MB-435
  inhibition of growth at 10 µM: 9.7%
SK-MEL-28
  inhibition of growth at 10 µM: 11%
U-251
  inhibition of growth at 10 µM: 11%
LOX IMVI
  inhibition of growth at 10 µM: 5%
SNB-75
  inhibition of growth at 10 µM: 8.5%
SF-295
  inhibition of growth at 10 µM: 7%
HT-29
  inhibition of growth at 10 µM: 3%
KM12
  inhibition of growth at 10 µM: 4%
HCT-15
  inhibition of growth at 10 µM: 5%
NCI-H522
  inhibition of growth at 10 µM: 18%
A549
  inhibition of growth at 10 µM: 2%
RPMI-8226
  inhibition of growth at 10 µM: 10%
SR
  inhibition of growth at 10 µM: 4%
MOLT-4
  inhibition of growth at 10 µM: 28.9%
K562
  inhibition of growth at 10 µM: 10%
CCRF-CEM
  inhibition of growth at 10 µM: 13.2%
HL-60(TB)
  inhibition of growth at 10 µM: 7%
Mus musculus [1]
  Ratio TD50/ED50: 1.4
[2]
  LD50: 1020 µmol/kg
[3]
  selectivity ratio: 2.55
[4]
  TD50 at 0.5 h: 560 µmol/kg
Mus musculus [5]
  ED50: 400 µmol/kg
Mus musculus [6]
  Activity: 100%
Mus musculus [7]
  Activity: 75%
Mus musculus [8]
  Activity: 0%
Mus musculus [9]
  Activity: 100%
MDA-MB-468
  inhibition of growth at 10 µM: 2.5%
MDA-MB-231
  inhibition of growth at 10 µM: 8%
MCF7
  inhibition of growth at 10 µM: 9%
PC-3
  inhibition of growth at 10 µM: 12.2%
UO-31
  inhibition of growth at 10 µM: 11.7%
ACHN
  inhibition of growth at 10 µM: 3%

## Cc1ccccc1-n1c(C)nc2cc(/N=C/c3ccc(Cl)cc3)ccc2c1=O
Mus musculus [1]
  Ratio TD50/ED50: 2.54
[2]
  LD50: 1810 µmol/kg
[3]
  selectivity ratio: 4.6
[4]
  TD50 at 0.5 h: 890 µmol/kg
Mus musculus [5]
  ED50: 350 µmol/kg
Mus musculus [6]
  Activity: 100%
Mus musculus [7]
  Activity: 50%
Mus musculus [8]
  Activity: 0%
Mus musculus [9]
  Activity: 100%

## Cc1ccc(S(=O)(=O)Nc2ccc3c(=O)n(-c4ccccc4C)c(C)nc3c2)cc1
Mus musculus [6]
  Activity: 0%
Mus musculus [8]
  Activity: 0%
Mus musculus [9]
  Activity: 66%

## Cc1ccccc1-n1c(C)nc2cc(/N=C/c3ccco3)ccc2c1=O
Mus musculus [6]
  Activity: 50%
Mus musculus [8]
  Activity: 0%
Mus musculus [9]
  Activity: 0%

## Cc1ccccc1-n1c(C)nc2cc(/N=C/c3ccccc3)ccc2c1=O
Mus musculus [6]
  Activity: 50%
Mus musculus [8]
  Activity: 0%
Mus musculus [9]
  Activity: 0%

## Cc1ccccc1-n1c(C)nc2cc(N3C(=O)C=CC3=O)ccc2c1=O
Mus musculus [6]
  Activity: 33%
Mus musculus [8]
  Activity: 0%
Mus musculus [9]
  Activity: 0%
